Source: PubChem
Diaph inh CS: counter-screen for diaphorase-based assays: diaphorase inhibitors and chemical oxidizers; diaphorase resazurin-to-resorufin fluorescence, NADH, 16 min; bacterial (C. kluyveri) enzyme, not human; inhibition, % at 20 µM; 190,000 tested, 0.69% active; AID 1217;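 active = primary screen inhibition at 20 µM above a set limit, cut at about 50% in these data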;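 also: plate controls were DMSO with full reaction for no effect and wells lacking NADH for full effect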
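Assay system – diaphorase enzyme from Clostridium kluyveri · Amount – diaphorase 0.14 U/mL (working solution) · Times – reaction incubation of 16 min at room temperature · Controls – No-NADH positive control and DMSO neutral control · Signal – resorufin fluorescence 544/590 nm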
KCC2 mod: KCC2 (human) Cl- transport modulation; Q9H2X9; KCC2 cells, thallium flux FluoZin-2 fluorescence; 190,000 tested, 2.2% active; B-score of Tl+ flux slope (higher = more flux/activation; lower = inhibition) at 10 µM;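 active = thallium flux slope and its plate-corrected score both differing from the plate sample mean at a set confidence after two filtering rounds, in either direction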;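 also: slope of fluorescence scaled to starting intensity during 10 to 20 s after thallium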
Target sequence (Q9H2X9 whole entry, looked up): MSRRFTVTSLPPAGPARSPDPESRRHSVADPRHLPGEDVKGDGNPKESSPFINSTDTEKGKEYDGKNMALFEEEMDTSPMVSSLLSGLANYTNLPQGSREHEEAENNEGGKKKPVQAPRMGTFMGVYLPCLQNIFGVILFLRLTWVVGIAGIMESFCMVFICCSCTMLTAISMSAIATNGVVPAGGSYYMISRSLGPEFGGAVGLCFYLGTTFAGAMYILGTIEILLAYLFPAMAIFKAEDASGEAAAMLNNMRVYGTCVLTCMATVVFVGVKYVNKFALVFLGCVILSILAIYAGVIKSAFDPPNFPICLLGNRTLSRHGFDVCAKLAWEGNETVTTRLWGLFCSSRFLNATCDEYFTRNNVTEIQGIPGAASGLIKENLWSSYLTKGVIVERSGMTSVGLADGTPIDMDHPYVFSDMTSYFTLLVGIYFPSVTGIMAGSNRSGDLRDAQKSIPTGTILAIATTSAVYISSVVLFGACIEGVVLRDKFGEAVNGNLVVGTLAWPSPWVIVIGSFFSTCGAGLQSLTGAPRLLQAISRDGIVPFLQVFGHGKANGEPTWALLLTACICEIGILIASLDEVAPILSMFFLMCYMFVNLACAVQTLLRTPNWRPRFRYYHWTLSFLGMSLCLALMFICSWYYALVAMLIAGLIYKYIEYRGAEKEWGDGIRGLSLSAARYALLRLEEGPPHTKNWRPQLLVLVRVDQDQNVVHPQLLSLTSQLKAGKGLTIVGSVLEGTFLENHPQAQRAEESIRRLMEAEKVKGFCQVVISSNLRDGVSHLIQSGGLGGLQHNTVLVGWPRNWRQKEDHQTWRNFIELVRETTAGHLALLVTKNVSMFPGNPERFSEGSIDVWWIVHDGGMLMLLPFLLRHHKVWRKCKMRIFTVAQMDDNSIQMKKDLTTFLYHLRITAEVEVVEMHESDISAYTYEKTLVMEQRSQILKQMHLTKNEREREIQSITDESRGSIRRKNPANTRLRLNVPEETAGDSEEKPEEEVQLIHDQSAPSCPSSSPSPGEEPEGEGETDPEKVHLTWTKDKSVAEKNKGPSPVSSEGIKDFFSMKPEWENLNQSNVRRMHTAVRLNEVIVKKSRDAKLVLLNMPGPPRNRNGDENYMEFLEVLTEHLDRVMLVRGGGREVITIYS
ROMK primary: modulates human ROMK potassium channel activity. Tet-inducible ROMK, thallium flux fluorescence; actives lie on both sides. B-score at 10 µM. 130,000 tested, 2% active. AID 1918;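 active = signal ratio slope over the read window, or its plate-corrected B-score, at least 3 SD from the plate mean, either direction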;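 also: B-score of the F/F0 ratio slope over 7 to 12 s after thallium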
Diaphorase act: counter-screen for diaphorase-based assays: diaphorase activators and chemical reducers; Diaphorase/resazurin coupled assay, resorufin fluorescence, 16 min; hits give high values; 1 = vehicle wells, 0 = NADH-free wells; activation factor at 20 µM; 190,000 tested, 0.005% active;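 active = diaphorase activity raised at least twofold by the compound at 20 µM; inactive = activation factor below 2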
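Test system: Clostridium kluyveri diaphorase, purified enzyme; input: enzyme 0.07 U/mL final; buffer or medium: 50 mM HEPES pH 7.4 with 4.542 mM MgCl2, 0.005% Tween 20; also added: 0.114 mM NADH and 0.1 mM resazurin, final amounts; schedule: 16 min enzyme reaction, ambient temperature; technique: fluorescence of resorufin, 544 nm excitation, 590 nm emission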
Lmaj promast: inhibitors of Leishmania major promastigote growth | inhibition, % at 10 µM | 200,000 tested, 9% active | Leishmania major promastigotes, resazurin fluorescence viability; in the data active = inhibition above about 50%;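 also: promastigotes grown with compound for 44 hours at 28 °C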
WT yeast gro inh: growth inhibition of WT yeast, mitochondrial fusion screen; mitochondrial fusion phenotypic screen, WT strain; inhibition, % at 10 µM; 190,000 tested, 2.1% active; AID 1362; in the data active = inhibition above about 58%; tested in S. cerevisiae
ROMK hit retest: confirmation of human ROMK potassium channel modulators. ROMK thallium flux, fluorescence ratio; hits give low values. AID 1917. 3,000 tested, 54% active. shares compounds with ROMK primary. normalized thallium flux (F/F0 slope) at 10 µM;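 active = Flux at 10 µM at least 3 SD below or above vehicle control mean in one or both replicates; inconclusive = no clear call, values can overlap the other calls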
Starred values were filed as active, the others as inactive; i = inactive; ? = inconclusive; . = no result shown. Shown are actives, neighbours in structure and some others; about 12% of the full set was active somewhere.

SMILES | Diaph inh CS | KCC2 mod | ROMK primary | Diaphorase act | Lmaj promast | WT yeast gro inh | ROMK hit retest
CCOc1ccc(-c2[nH]ncc2-c2ccc(OC)c(OC)c2)c(O)c1 | 13 | -0.84 | 3.7* | 0.9 | -10 | 3 | 0.099*
CCOc1cc(/C=C(\C#N)c2[nH]nc(N)c2C#N)ccc1O | 24 | . | 4.8* | 0.8 | 67* | -4 | 0.088
CCOc1ccccc1C1C(C(=O)OC)=C(N)OC2=C1C(=O)CCC2 (stereo not given) | 5 | 1 | . | 0.9 | -6 | -3 | 0.079
CS(=O)(=O)Nc1ccc(C(=O)Nc2ccccc2C(=O)N2CCCC2)cc1 | 6 | . | . | 0.9 | -3 | 0 | 0.08
O=C(Nc1ccccc1-c1ccccc1)NC1CC2CCCC(C1)N2CCc1ccccc1 (stereo not given) | 14 | -1 | -3.1* | 0.9 | 72* | -19 | 0.058*
CC(=O)Nc1ncc(Cc2cccc(Cl)c2Cl)s1 | -10 | 0.21 | 0.15 | 1.1 | 4 | -3 | .
COC(=O)c1sc(-c2ccc(C(C)(C)C)cc2)cc1NC(=O)COCC(=O)O | . | -0.7 | -11* | . | . | . | 0.085
O=C(C1CCN(Cc2ccccc2)CC1)N1CCCC1 | -7 | 0.5 | . | 1.1 | -4 | 10 | 0.074
O=C(Nc1ccc(Cl)cc1)N1CCCN(Cc2ccc(F)cc2)C1 | 14 | 3 | -2.7* | 0.9 | 92* | . | 0.056*
O=c1c2ccccc2nc(-c2ccccc2Cl)n1O | 6 | 1.8 | 2.8* | 0.9 | -5 | 2 | 0.071
COc1ccc(Nc2nc(NCc3ccco3)nc(N/N=C/c3ccccc3)n2)cc1 | -3 | 0.77 | 1.2 | 1 | 5 | 11 | .
CCSc1nnc(NC(=O)NC(CC)(C(F)(F)F)C(F)(F)F)s1 | 14 | . | -4* | 0.9 | 31 | 40 | 0.058*
COc1ccc(N(CC(=O)Nc2ccccc2C(N)=O)S(=O)(=O)c2ccc(C)c([N+](=O)[O-])c2)cc1 | 24 | 0.12 | 0.31 | 0.8 | 25 | -4 | 0.067*
O=C(NCc1ccccn1)C1CCN(S(=O)(=O)c2ccccc2)CC1 | 13 | . | 0.0027 | 0.9 | -3 | -3 | .
Cc1ccc(OCC(O)CNCc2ccccc2)cc1C (stereo not given) | . | -1.4 | . | . | . | . | .
O=S(=O)(c1cccc(C(F)(F)F)c1)N1CCC(O)(c2cccnc2)CC1 | 17 | 0.84 | . | 0.8 | 2 | -16 | .
O=c1[nH]c(=O)n(-c2ccccc2)c2c1C(C(F)(F)F)(C(F)(F)F)N=C(CCC1CCCCC1)N2 | 1 | -1.6 | -3.4* | 1 | 55* | -6 | 0.062*
C/C(O)=C\c1nc2ccccc2oc1=O | 13 | 0.94 | . | 0.9 | 65* | 34 | 0.074
NS(=O)(=O)c1ccc(-c2ccc(/C=N/NC(=O)c3ccccc3O)o2)cc1 | . | -0.41 | 0.15 | . | . | . | .
N#CC(C#N)=C1C=CC=CN1/C(=C\c1ccccc1)C(=O)c1cccs1 | 10 | -0.82 | . | 0.9 | 7 | -7 | 0.057*
C=CCn1c(SCC(=O)c2[nH]c(C)c(C(=O)OC)c2C)nc2scc(-c3ccc(OC)c(OC)c3)c2c1=O | 11 | 0.014 | . | 0.9 | -5 | -6 | .
CCOC(=O)CSC1=NN2CCS(=O)(=O)N=C2S1 | 0 | . | -0.6 | 1 | -11 | 8 | .
COC(=O)c1ccc(Cc2ccc(C(=O)OC)o2)o1 | 16 | . | . | 0.8 | -2 | -18 | .
CCCCN1C(=O)/C(=C/C=C2\N(C)c3ccccc3C2(C)C)SC1=S | 26 | -0.13 | -4.4* | 0.7 | 18 | 35 | 0.039*
O=C(N/C(=C/c1ccc(Br)cc1)C(=O)N1CCCC1=O)c1ccco1 | 12 | 0.36 | 0.46 | 0.9 | -4 | 2 | .
SMILES | Diaph inh CS | KCC2 mod | ROMK primary | Diaphorase act | Lmaj promast | WT yeast gro inh | ROMK hit retest
O=C(CN(c1cccc(Cl)c1)S(=O)(=O)c1ccc(Cl)cc1)N1CCc2ccccc2C1 | 11 | -1.4 | 0.15 | 0.9 | 36 | 28 | .
CC(=O)c1cc(-c2ccccc2)n(CC(=O)N2CCCCC2)c1C | 7 | 0.019 | 3* | 0.9 | -9 | -8 | 0.075
CN(C)c1ccc(/C=N/NC(=O)c2nonc2N)cc1[N+](=O)[O-] | 14 | -0.4 | -0.15 | 0.9 | -6 | 5 | .
CC(C)(C)NC(=O)CN(C(=O)CSc1nnc(COc2ccccc2)o1)c1cccc(F)c1 | 10 | -2.7 | -2.7* | 0.9 | 12 | 4 | ?
Cc1ccc(C(C(=O)NC2CCCCC2)N(Cc2ccco2)C(=O)Cc2c[nH]c3ccccc23)o1 (stereo not given) | 32 | . | . | 0.7 | 42 | 71* | ?
CC1=Nc2ccccc2/C1=C\c1sc(Nc2ccc(C)cc2)nc1O | 23 | -1 | 2* | 0.8 | 73* | 61* | 0.095
Cc1nc2nc(-c3cccs3)cn2nc1C | 33 | i | -8.5* | 0.7 | 0 | -1 | 0.042*
O=C(CCn1c(=O)c2sccc2n(CC(=O)OCc2ccccc2)c1=O)NCc1ccccc1 | 7 | . | -0.23 | 0.9 | -6 | 6 | .
CCOC(=O)C(NCc1ccc(OC)cc1)(NC(C)=O)C(F)(F)F (stereo not given) | 14 | 1.2 | 0.17 | 0.9 | -4 | -14 | .
Cc1ccc(N2C(=O)[C@@H]3[C@H](C2=O)[C@H]2C=C(C(=O)c4ccccc4)C=CN2[C@@H]3C(=O)c2ccc(Cl)cc2)cc1 | 22 | 0.25 | . | 0.8 | -1 | 10 | 0.077
COc1ccc(CN=C(Nc2ccccc2)SC2CC(=O)N(C)C2=O)cc1 (stereo not given) | -9 | -3.1 | -0.027 | 1.1 | 14 | -9 | .
Cc1ccc(C)c(OCC(O)CN2CCC(CN3C(=O)c4cccc5cccc(c45)C3=O)CC2)c1 (stereo not given) | 5 | 0.73 | -4.7* | 1 | 100* | 37 | ?
CN1C(=O)N(C)c2ccc(C=O)c3cccc1c23 | 37 | -1 | -3.4* | 0.6 | -7 | 30 | 0.068*
Cc1nc(Cl)c2c(n1)NC(=O)CO2 | . | -0.24 | 0.48 | . | . | . | .
CC(C)(C)OC(=O)C(Cc1ccc(OC(C)(C)C)cc1)NC(=O)CNC(=O)OCc1ccccc1 (stereo not given) | 25 | -1.4 | -2.2* | 0.8 | 17 | 14 | 0.058*
COc1ccc(-c2nc(-c3cccc(C)c3)no2)cc1OC | 12 | 0.014 | -0.16 | 0.9 | -1 | -2 | .
Cc1cc2c(ccc3c2no[n+]3[O-])nn1 | 18 | 0.35 | 2.7* | 0.8 | 10 | -11 | 0.072
O=C1CN(C(=O)CSc2nnc(C3CC3)n2-c2ccccc2)c2ccccc2N1 | 8 | -0.053 | . | 0.9 | -3 | 1 | .
O=C(N/N=C/c1ccncc1)NC12CC3CC(CC(C3)C1)C2 | . | 0.23 | 1.1 | . | . | . | .
CCCC(=O)N1CCN(c2ccc(NC(=O)c3cccs3)cc2)CC1 | -7 | -0.048 | 2.7* | 1.1 | 0 | -14 | 0.086
CCO[C@@H]1OC(C(=O)N2CCN(Cc3ccccc3)CC2)=C[C@H](C2CC2)[C@H]1CCCO | 19 | -0.6 | . | 0.8 | -9 | -18 | .
